An excerpt weighted towards active compounds, which were near 2.5% of everything screened.
SIRT5 block = SIRT5 desuccinylase inhibitors, primary screen, biochemical, fluorescence imaging, single point, set 5; NAD-dependent protein deacylase sirtuin-5, mitochondrial (Homo sapiens), Q9NXA8; Purified SirT5, succinyl-peptide AMC, trypsin-coupled fluorescence; inhibition, % at 15 µM; actives 1.1% (n = 330,000); in the data active = inhibition above about 15%; inconclusive = no clear call, values can overlap the other calls
E-selectin induc = E-selectin induction in HUVECs, primary screen, imaging, HUVEC, immunofluorescence imaging, single point. AID 686992, 2013. normalized: neutral wells 0, TNF-alpha wells 100. actives 0.37% (n = 260,000). activation, % at 7.58 µM;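 active = mean E-selectin-positive cell signal at least 10% of the positive control, reached in at least 60% of replicates, without over 20% cell loss; inconclusive = no rule given, readout overlaps actives, possibly toxicity-flagged; inactive = the rest, including those meeting only one limit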
Target sequence (P16581 whole entry, looked up): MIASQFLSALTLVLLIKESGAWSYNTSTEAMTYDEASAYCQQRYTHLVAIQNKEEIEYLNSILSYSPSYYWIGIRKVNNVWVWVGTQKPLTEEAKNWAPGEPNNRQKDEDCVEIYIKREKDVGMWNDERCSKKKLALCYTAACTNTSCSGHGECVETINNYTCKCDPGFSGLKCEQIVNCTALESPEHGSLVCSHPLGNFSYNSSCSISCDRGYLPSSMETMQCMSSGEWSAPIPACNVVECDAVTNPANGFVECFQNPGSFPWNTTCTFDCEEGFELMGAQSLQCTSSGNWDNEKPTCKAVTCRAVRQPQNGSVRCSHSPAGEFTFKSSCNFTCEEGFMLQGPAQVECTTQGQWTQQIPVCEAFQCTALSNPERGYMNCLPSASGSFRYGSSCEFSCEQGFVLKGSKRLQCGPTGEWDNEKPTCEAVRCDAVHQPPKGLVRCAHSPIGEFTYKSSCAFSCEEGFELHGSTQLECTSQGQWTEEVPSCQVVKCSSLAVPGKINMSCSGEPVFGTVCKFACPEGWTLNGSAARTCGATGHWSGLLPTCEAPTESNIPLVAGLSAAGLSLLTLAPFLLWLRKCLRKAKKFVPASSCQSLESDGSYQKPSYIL
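Assay system: HUVEC primary endothelial cells. Input: 3,000 HUVEC seeded per well. Doses: one compound dose added by pin transfer. Read-out basis: % PE-positive cells. Benchmarks: TNF-alpha high, DMSO low. Detection: immunofluorescence imaging. Buffer or medium: EGM-2, gelatin.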
DENV2 CPE = inhibitors of DENV2 cytopathic effect, primary screen, cell-based, plate reader, single concentration; DENV2-infected cells, cytopathic effect rescue; CPE inhibition, % at 9.99 µM; actives 1.7% (n = 350,000); AID 651640, 2012; in the data active = CPE inhibition above about 20%, passing the limit was not always enough; inconclusive = no clear call, values can overlap the other calls; tested in BHK-21 cells;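 note: 0% = median of neutral control wells and 100% = median of positive control wells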
ERAP1 inh = human ERAP1 aminopeptidase inhibitors, primary screen, biochemical, single point, plate reader. Endoplasmic reticulum aminopeptidase 1 (Homo sapiens), Q9NZ08. recombinant ERAP1, Leu-AMC fluorescence, 60 min. inhibition, % at 10.7 µM. actives 0.15% (n = 340,000);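 active = mean replicate inhibition of at least 30%, or all replicates individually reaching that 30% level; inactive = mean below 30% and not every replicate reaching it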;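 note: 0% = neutral control wells and 100% = L-leucinethiol positive control wells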
PglD DTNB = C. jejuni PglD acetyltransferase inhibitors, primary screen, biochemical, DTNB colorimetric, single point; UDP-N-acetylbacillosamine N-acetyltransferase PglD (Campylobacter jejuni); purified PglD enzyme, DTNB colorimetric CoA detection; inhibition, % at 12.5 µM; actives 0.098% (n = 360,000); AID 602405, 2012; in the data active = inhibition above about 16%, passing the limit was not always enough; inconclusive = no clear call, values can overlap the other calls
* marks the source's active call; other numbers are inactive results; ? = inconclusive; nt = not tested or not shown; ! = repeats disagree.

SMILES	SIRT5 block	E-selectin induc	DENV2 CPE	ERAP1 inh	PglD DTNB
Cc1ccc2nc(N3CCC(C(=O)N4CCC5(CC4)OCCO5)CC3)sc2c1	nt	nt	nt	nt	-2.9
CC(C)(C)[C@]1(O)C[C@@H]2OC(=O)C[C@@]23C(=O)O[C@@H]2OC(=O)[C@@H](O)C213 (some centres not stated)	-3.3	-0.2	?	-2.3	0.7
Clc1ccc([C@H]2CC3CCC2N3)cn1 (some centres not stated)	nt	nt	48.8*!	0.2	nt
C[C@H]1CN([C@@H](C)CO)C(=O)c2c(c3ccccc3n2C)-c2ccccc2CO[C@@H]1CN(C)C(=O)Oc1ccccc1	5.6	0.0	-2.3	-0.4	nt
COC(=O)C1=C(c2cccc(OCc3ccccc3)c2)C[C@@H]2CC[C@H]1N2C(=O)NCCCOC(C)C	26.7*	-0.1	-11.8	-2.9	-3.3
CC(C)[C@H](NC(=O)N1C[C@H]2C[C@@H](C1)c1cccc(=O)n1C2)C(=O)Nc1ccccc1F	nt	nt	58.2*	nt	-2.3
Cc1ccc(-c2nc3ccccc3c(=O)n2-c2cccc(O)c2)cc1	4.3	164.3*	3.5	-1.1	nt
COC(=O)C1=C(c2ccc(-c3ccccc3)c(F)c2)C[C@@H]2CC[C@H]1N2C(=O)NCCc1ccccc1	-4.7	0.2	30.5*	-1.9	-1.8
C/C(=N\N1CCCCCC1)c1c(O)n(C2CCCCC2)c(=O)[nH]c1=O	4.0	0.1	1.1	-0.6	-0.2
COC(=O)C1=C(c2ccc(-c3ccccc3)c(F)c2)C[C@@H]2CC[C@H]1N2C(=O)NCCCOC(C)C	2.0	0.2	24.8*	-0.8	-1.0
COC(=O)C1=C(c2ccc(-c3ccccc3)c(F)c2)C[C@@H]2CC[C@H]1N2C(=O)NCCNC(C)=O	nt	0.1	-6.0	nt	3.1
Cc1ccc2c(c1N)C(=O)c1ccccc1C2=O	nt	nt	30.5*	2.3	-0.9
O=[N+]([O-])c1cccc(CCl)c1	nt	nt	nt	nt	-2.3
Cc1cccc(NC(=O)[C@@H](NC(=O)N2C[C@H]3C[C@@H](C2)c2cccc(=O)n2C3)C(C)C)c1	-1.1	nt	-5.9	-1.8	8.6
C[C@]12C[C@H](O)[C@@H](O)C[C@@H]1CC[C@@H]1[C@@H]2CC[C@]2(C)C(=O)CC[C@@H]12	-1.2	nt	33.4*	-0.7	-1.8
COc1ccc(C(CNC(=O)CCc2ccsc2)N(C)C)cc1 (configuration not stated)	-7.1	nt	5.9	-3.9	-2.0
Cc1cc(C)n(-c2ccc(NN=C(C#N)C#N)cc2)n1	3.1	2.5	31.2*	5.1	-2.3
COc1ccc(-n2nnnc2C(CCc2ccccc2)N2CCC(n3c(=O)[nH]c4ccccc43)CC2)cc1 (configuration not stated)	-2.9	-0.4	56.4*	2.2	5.8
CC1=NCCc2c1[nH]c1cc(O)ccc21	-18.9	-0.3	18.4	53.5*	-3.0
O=C(CCC(=O)N1C[C@H]2C[C@@H](C1)c1cccc(=O)n1C2)NCc1ccc(F)cc1	nt	nt	81.0*	0.0	2.6
O=C1C(=Cc2ccccc2)N2CCC1CC2	0.9	-1.6	29.1*	-3.1	3.3
C/C=C/c1ccc([C@H]2[C@H]3CN(C(=O)Cc4ccncc4)CCCCN3[C@H]2CO)cc1	2.2	0.0	8.4	2.6	-6.3
COC(=O)C1=C(c2ccccc2OCc2ccccc2)C[C@@H]2CC[C@H]1N2C(=O)NCc1ccc(Cl)cc1	nt	1.6	57.8*	nt	-5.2
OC(CN1CCOCC1)c1csc2ccccc12 (configuration not stated)	-4.4	-0.2	?	5.5	nt
COc1ccc(-c2ccc([C@@H]3[C@H](CO)N4CCCCN(C(=O)Cc5ccncc5)C[C@@H]34)cc2)cc1	1.9	-0.3	9.8	0.4	-0.7
SMILES	SIRT5 block	E-selectin induc	DENV2 CPE	ERAP1 inh	PglD DTNB
CC(C)[N+](C)(CCC(C(N)=O)(c1ccccc1)c1ccccc1)C(C)C	-3.6	1.5	-4.6	95.8*	1.9
C[C@@H]1C(=O)O[C@H]2[C@H](O)[C@]34[C@@H]5OC(=O)[C@]3(OC3OC(=O)[C@H](O)C34[C@H](C(C)(C)C)[C@@H]5O)[C@@]12O (some centres not stated)	1.1	0.1	41.7*	2.4	4.0
CN(C)CC1CSCCC1(O)c1ccc(C(F)(F)F)cc1 (configuration not stated)	-25.2	nt	68.9*	-1.4	-1.9
N#CC(C#N)=NNc1ccc(-n2ccc(C(F)(F)F)n2)cc1	nt	nt	-9.7	nt	-6.2
O=C(N/N=C/c1c(O)n(Cc2ccccc2)c(=O)[nH]c1=O)c1ccccc1O	nt	1.7	nt	nt	nt
O=C1NC(=O)N(Cc2ccc(F)cc2)C(=O)/C1=C\c1ccc([N+](=O)[O-])s1	28.4*	nt	-1.4	0.1	-11.6
CCc1ccc2nc(N3CCC(C(=O)N4CCC5(CC4)OCCO5)CC3)sc2c1	29.6*	-0.1	-3.2	3.1	0.8
COc1ccc(-n2c(C)nc3ccccc3c2=O)c([N+](=O)[O-])c1	2.5	0.1	-3.3	1.3	-2.7
O=C(N/N=C/c1c(O)n(CCc2ccccc2)c(=O)[nH]c1=O)c1ccccc1O	38.0*	-0.3	-1.0	nt	nt
COC(=O)C1=C(c2cccc(OCc3ccccc3)c2)C[C@@H]2CC[C@H]1N2C(=O)NCc1cccc(OC)c1	9.7	nt	-7.3	-0.2	-0.5
CN(C)CC1CSCCC1(O)c1ccc(Cl)cc1 (configuration not stated)	nt	nt	nt	nt	-0.5
CCOC(=O)c1cc(CC)sc1/N=C/C1C(=O)NC(=S)NC1=O	nt	nt	1.8	6.7	3.7
Cc1cccc(CCNCc2cc3ccc(C)cc3[nH]c2=O)c1	-0.4	0.0	0.9	3.1	3.3
COC(=O)C1=C(c2ccc3ccccc3c2)C[C@@H]2CC[C@H]1N2C(=O)NCCCOC(C)C	-3.6	-0.2	-2.1	-1.8	-1.9
CC(=O)Nc1cc(C(=O)N2CCC3(CC2)OCCO3)ccc1Sc1ccc(F)cc1	3.9	nt	-1.8	-8.5	nt
COc1ccc(CN2C(=O)NC(=O)/C(=C/c3ccc([N+](=O)[O-])s3)C2=O)cc1	41.3*	nt	7.0	0.1	0.1
NC(Cc1ccc(Cl)cc1)c1csc(Nc2ccccn2)n1 (configuration not stated)	nt	0.8	-2.3	-1.8	-2.9
CCCCN1C(=N)C(CC)(CC)C(=O)NC1=O	-1.2	nt	23.6*	0.9	nt
O=[N+]([O-])c1cccc(O)c1	nt	nt	25.4*	-1.6	-0.8
NP(=O)(OCCCCc1ccccc1)Oc1ccccc1Cl (configuration not stated)	nt	nt	?	-2.0	0.6
COc1ccc(CN2C(=O)NC(=O)/C(=C\c3ccco3)C2=O)cc1	14.0	nt	1.5	0.8	5.5
CCOC(=O)c1cncn1[C@@H](C)c1ccccc1	0.7	-2.1	-9.0	-0.8	0.3
O=C1/C(=C/c2cccnc2)N2CCC1CC2	1.0	nt	5.0	3.4	nt
CN(N)N=Nc1nc2c([nH]1)c(=O)n(C)c(=O)n2C	nt	57.8*	-0.5	nt	nt

Screening data: PubChem BioAssay, Broad Institute
